# Measured values published in ChEMBL document CHEMBL1208769, “Anti-T. cruzi activities and QSAR studies of 3-arylquinoxaline-2-carbonitrile di-N-oxides” (Bioorg Med Chem Lett, 2010).
# Key:
# [1] = test system: Trypanosoma cruzi; assay: Antitrypanosomal activity against Trypanosoma cruzi Tulahuen 2 epimastigotes; type: functional, organism-based
# [2] = test system: Trypanosoma cruzi; assay: Antitrypanosomal activity against Trypanosoma cruzi Tulahuen 2 epimastigotes assessed as inhibition of parasite growth at 25 uM relative to control; type: functional; settings: read-out: GI
# Method in brief: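 Epimastigotes of T. cruzi Tulahuen 2 strain exposed to compound at 25 µM. Growth inhibition is given as percentage relative to untreated parasites. Values are means of three separate experiments, SD under 10%.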
# [3] = Octanol-water partition coefficient of the compound; type: physicochemical
Structure (SMILES),IC50 [1] [µM],inhibition of growth at 25 µM [2] [%],logP [3]
N#Cc1c(-c2cccs2)[n+]([O-])c2ccc(F)cc2[n+]1[O-],13,100,1.75
N#Cc1c(-c2cccs2)[n+]([O-])c2ccc(Cl)cc2[n+]1[O-],7.1,100,1.89
Cc1ccc2c(c1)[n+]([O-])c(C#N)c(-c1cccs1)[n+]2[O-],14.8,74.3,1.62
N#Cc1c(-c2cccs2)[n+]([O-])c2ccc(C(F)(F)F)cc2[n+]1[O-],7.8,100,2.27
N#Cc1c(-c2ccco2)[n+]([O-])c2ccccc2[n+]1[O-],25,46.3,0.582
N#Cc1c(-c2ccco2)[n+]([O-])c2ccc(F)cc2[n+]1[O-],14.9,83.4,0.983
N#Cc1c(-c2ccco2)[n+]([O-])c2ccc(Cl)cc2[n+]1[O-],18.9,64.5,1.11
Cc1ccc2c(c1)[n+]([O-])c(C#N)c(-c1ccco1)[n+]2[O-],18.1,68.5,0.845
N#Cc1c(-c2ccco2)[n+]([O-])c2ccc(C(F)(F)F)cc2[n+]1[O-],12.5,100,1.5
COc1ccc2c(c1)[n+]([O-])c(C#N)c(-c1ccco1)[n+]2[O-],> 25,33.4,0.354
N#Cc1c(-c2cccs2)[n+]([O-])c2ccccc2[n+]1[O-],12.7,100,1.35
COc1ccc(-c2c(C#N)[n+]([O-])c3cc(C)ccc3[n+]2[O-])cc1,18.9,94.6,1.82
N#Cc1c(-c2ccc(OC(F)(F)F)cc2)[n+]([O-])c2ccc(C(F)(F)F)cc2[n+]1[O-],9.2,100,2.79
N#Cc1c(-c2ccccc2)[n+]([O-])c2ccccc2[n+]1[O-],66.6,36.9,1.84
Cc1ccc2c(c1)[n+]([O-])c(C#N)c(-c1ccccc1)[n+]2[O-],23.7,88.1,2.09
COc1ccc2c(c1)[n+]([O-])c(C#N)c(-c1ccccc1)[n+]2[O-],19.3,111,1.58
N#Cc1c(-c2ccc(F)cc2)[n+]([O-])c2ccc(Cl)cc2[n+]1[O-],13.2,92.7,2.74
Cc1ccc2c(c1)[n+]([O-])c(C#N)c(-c1ccc(F)cc1)[n+]2[O-],17.4,83.8,2.48
Cc1ccc2c(c1)[n+]([O-])c(C#N)c(-c1ccc(Cl)cc1)[n+]2[O-],17.4,88.4,2.6
Cc1ccc(-c2c(C#N)[n+]([O-])c3ccccc3[n+]2[O-])cc1,23.7,104,2.09
Cc1ccc(-c2c(C#N)[n+]([O-])c3cc(Cl)ccc3[n+]2[O-])cc1,17.4,104,2.6
COc1ccc2c(c1)[n+]([O-])c(C#N)c(-c1ccc(C)cc1)[n+]2[O-],18.9,112,1.82
COc1ccc(-c2c(C#N)[n+]([O-])c3ccccc3[n+]2[O-])cc1,19.3,110,1.58

Structure (SMILES),IC50 [1] [µM],inhibition of growth at 25 µM [2] [%],logP [3]
N#Cc1c(-c2ccc(OC(F)(F)F)cc2)[n+]([O-])c2ccccc2[n+]1[O-],14.5,100,1.94
N#Cc1c(-c2ccc(F)cc2)[n+]([O-])c2ccccc2[n+]1[O-],15.2,82.8,2.23
N#Cc1c(-c2ccccc2)[n+]([O-])c2ccc(F)cc2[n+]1[O-],15.4,89.4,2.23
N#Cc1c(-c2ccc(F)cc2)[n+]([O-])c2ccc(F)cc2[n+]1[O-],14.4,63.8,2.62
N#Cc1c(-c2ccc(Cl)cc2)[n+]([O-])c2ccc(F)cc2[n+]1[O-],13.4,85.4,2.74
Cc1ccc(-c2c(C#N)[n+]([O-])c3cc(C(F)(F)F)ccc3[n+]2[O-])cc1,12.3,114,2.95
COc1ccc(-c2c(C#N)[n+]([O-])c3cc(F)ccc3[n+]2[O-])cc1,14.3,92.2,1.97
N#Cc1c(-c2ccc(OC(F)(F)F)cc2)[n+]([O-])c2ccc(Cl)cc2[n+]1[O-],8.3,89.1,2.45
COc1ccc2c(c1)[n+]([O-])c(C#N)c(-c1ccc(OC(F)(F)F)cc1)[n+]2[O-],8.2,100,1.69
N#Cc1c(-c2ccccc2)[n+]([O-])c2ccc(C(F)(F)F)cc2[n+]1[O-],15.1,100,2.72
N#Cc1c(-c2ccc(F)cc2)[n+]([O-])c2ccc(C(F)(F)F)cc2[n+]1[O-],14.9,100,3.1
N#Cc1c(-c2ccc(Cl)cc2)[n+]([O-])c2ccc(Cl)cc2[n+]1[O-],15.3,97.5,2.87
COc1ccc(-c2c(C#N)[n+]([O-])c3cc(C(F)(F)F)ccc3[n+]2[O-])cc1,10.7,114,2.45
N#Cc1c(-c2ccccc2)[n+]([O-])c2ccc(Cl)cc2[n+]1[O-],18.1,97.8,2.35
N#Cc1c(-c2ccc(Cl)cc2)[n+]([O-])c2ccccc2[n+]1[O-],18.1,97.1,2.35
COc1ccc2c(c1)[n+]([O-])c(C#N)c(-c1ccc(Cl)cc1)[n+]2[O-],14.3,111,2.09
COc1ccc2c(c1)[n+]([O-])c(C#N)c(-c1ccc(F)cc1)[n+]2[O-],14.6,84.2,1.97
Cc1ccc(-c2c(C#N)[n+]([O-])c3cc(C)ccc3[n+]2[O-])cc1,50,41.6,2.33
COc1ccc(-c2c(C#N)[n+]([O-])c3cc(Cl)ccc3[n+]2[O-])cc1,14.3,110,2.09
N#Cc1c(-c2ccc(OC(F)(F)F)cc2)[n+]([O-])c2ccc(F)cc2[n+]1[O-],13.1,80.2,2.33
Cc1ccc(-c2c(C#N)[n+]([O-])c3cc(F)ccc3[n+]2[O-])cc1,17.4,87.3,2.48
N#Cc1c(-c2ccc(Cl)cc2)[n+]([O-])c2ccc(C(F)(F)F)cc2[n+]1[O-],9.2,100,3.22
CC1CS(=O)(=O)CCN1/N=C/c1ccc([N+](=O)[O-])o1 (configuration not stated) [NIFURTIMOX],,100,-0.746
